Laboratory results: the RNAGym collection of RNA variant scans (doi:10.1126/science.aae0568)
Fewer inactive variants are shown than the library holds.

B1: tRNA (parent)
chain: GUUCCGUUGGCGUAAUGGUAACGCGUCUCCCUCCUAAGGAGAAGACUGCGGGUUCGAGUCCCGUACGGAACG

Variants of: B1
Assay: yeast fitness relative to wild type (ratio to wild type); higher = fitter; tRNA-Arg(CCU), competitive growth, 37 C, YPD
In short: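 For this measurement, the tRNA-Arg(CCU) gene was varied by chemical synthesis at a 3% per-site mutation rate across 69 sites, and each variant was placed at the native genomic locus in Saccharomyces cerevisiae. The pooled strains went through a 24-hour competition in YPD at 37°C in six parallel replicates, with amplicons from start and end populations read by 100-nucleotide paired-end sequencing. Darwinian fitness relative to wild type followed from the change in each genotype's frequency. Genotypes needed ≥ 100 starting reads, and estimates < 0.5 were set to 0.5.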

Q: With U3A A14G G58A as the variant, how does the yeast fitness read?
A: 0.883

Q: Which yeast fitness does the source give for U2G A21C C22U C60G here?
A: ≤ 0.5

Q: Which yeast fitness does the source give for U2G G39A C61G here?
A: ≤ 0.5

Q: Which yeast fitness does the source give for U2G G18A C27A C30U A65U here?
A: ≤ 0.5

Q: With U2G G17A G23A G38C A40G as the variant, how does the yeast fitness read?
A: 0.694

Q: With U2G C22U C66U as the variant, how does the yeast fitness read?
A: 0.563

Q: Which yeast fitness does the source give for U2G C4U G52C here?
A: 0.516

Q: Which yeast fitness does the source give for U3A C27A C30U G41C A43U C49A here?
A: ≤ 0.5

Q: With U2C C55U as the variant, how does the yeast fitness read?
A: 0.792

Q: With U2C U8A G17C G38A C61A as the variant, how does the yeast fitness read?
A: ≤ 0.5

Q: Which yeast fitness does the source give for U3A A57U A65C A69C here?
A: 0.593

Q: For U2G A40U C49A, which yeast fitness is on record?
A: 0.547

Q: For U2G G6A A20G, which yeast fitness is on record?
A: 0.61

Q: For U3A G12C C24G, which yeast fitness is on record?
A: ≤ 0.5

Q: With U2G C60A C66G as the variant, how does the yeast fitness read?
A: 0.989

Q: For U2G U13A, which yeast fitness is on record?
A: 0.822

Q: With U3A C55U as the variant, how does the yeast fitness read?
A: 0.876

Q: For U2G A36U A45U U53A, which yeast fitness is on record?
A: ≤ 0.5

Q: With U3A C5A C30G G38C C61A as the variant, how does the yeast fitness read?
A: 0.655

Q: Which yeast fitness does the source give for U2C C33U here?
A: 0.862

Q: Which yeast fitness does the source give for U3A C33G A43G G58A G67A A69U here?
A: ≤ 0.5

Q: Which yeast fitness does the source give for U3A C11A A20G G39A G51A U53A G63C here?
A: ≤ 0.5

Q: Which yeast fitness does the source give for U2G C22A G25C C33U A69C here?
A: ≤ 0.5

Q: With U2C U47A C55G as the variant, how does the yeast fitness read?
A: ≤ 0.5

Q: Which yeast fitness does the source give for U3A C27G A43G here?
A: ≤ 0.5

Q: With U2G A14U A21C A36C C49A A65G C66G as the variant, how does the yeast fitness read?
A: ≤ 0.5

Q: With U2C U7A A65U as the variant, how does the yeast fitness read?
A: 0.725

Q: Which yeast fitness does the source give for U3A C5A A45C G50C U64C here?
A: 0.54

Q: With U3A C4U C31A C66G G68C as the variant, how does the yeast fitness read?
A: ≤ 0.5

Q: Which yeast fitness does the source give for U2C U35A here?
A: 0.62

Q: With U2G U35A U54G as the variant, how does the yeast fitness read?
A: ≤ 0.5

Q: With U2G C27A G67U as the variant, how does the yeast fitness read?
A: ≤ 0.5

Q: Which yeast fitness does the source give for U2G G12A C34A A37G here?
A: ≤ 0.5

Q: Which yeast fitness does the source give for U2C U26G A70U here?
A: 0.703

Q: Which yeast fitness does the source give for U2C G51U U54A A70U here?
A: ≤ 0.5

Q: Which yeast fitness does the source give for U3A C27G U28G A36U A45U C49G here?
A: 0.662

Q: Which yeast fitness does the source give for U2C U16C C22A C29A G51C here?
A: ≤ 0.5

Q: For U3A A15U A21C G39C A43G U54C, which yeast fitness is on record?
A: ≤ 0.5

Q: With U3A C11U as the variant, how does the yeast fitness read?
A: 0.808

Q: Which yeast fitness does the source give for U3A A36U A57G G63C here?
A: 0.681

Q: For U2C G10C, which yeast fitness is on record?
A: 0.724

Q: With U2C C46U as the variant, how does the yeast fitness read?
A: 0.959

Q: For U3A C22U U28A A37U G51C C66U, which yeast fitness is on record?
A: ≤ 0.5

Q: With U3A G39A C49U as the variant, how does the yeast fitness read?
A: 0.559

Q: Which yeast fitness does the source give for U2G U7C G18C A42U C49G here?
A: ≤ 0.5

Q: For U3A C62A, which yeast fitness is on record?
A: 0.727

Q: Which yeast fitness does the source give for U2G A20U C29A G39A A45C here?
A: 0.586

Q: Which yeast fitness does the source give for U2G C24G C29G C31G U64C here?
A: ≤ 0.5

Q: Which yeast fitness does the source give for U2C C31G G58A G67U here?
A: ≤ 0.5

Q: For U3A A21G G23C A65C, which yeast fitness is on record?
A: ≤ 0.5

Q: With U2C C46G A65C as the variant, how does the yeast fitness read?
A: 0.678

Q: Which yeast fitness does the source give for U3A G50C G51C G56A here?
A: ≤ 0.5

Q: With U3A C30G C31U as the variant, how does the yeast fitness read?
A: ≤ 0.5

Q: Which yeast fitness does the source give for U3A C34U A45G C49U U53A here?
A: ≤ 0.5

Q: Which yeast fitness does the source give for U3A G6C C55G here?
A: ≤ 0.5

Q: With U3A C11A C33U G58C as the variant, how does the yeast fitness read?
A: ≤ 0.5

Q: With U2C G12A G18C C33U A69C as the variant, how does the yeast fitness read?
A: 0.565

Q: For U2C G67C, which yeast fitness is on record?
A: 0.741

Q: For U3A C27U C60A, which yeast fitness is on record?
A: ≤ 0.5

Q: With U3A C30U U54A as the variant, how does the yeast fitness read?
A: ≤ 0.5

Q: For U3A A20G C29U G48C, which yeast fitness is on record?
A: ≤ 0.5

Q: With U2G C33U C34G A69U as the variant, how does the yeast fitness read?
A: ≤ 0.5

Q: For U2G C11A C24A U26A G44C, which yeast fitness is on record?
A: ≤ 0.5

Q: With U3A C5U A37U as the variant, how does the yeast fitness read?
A: ≤ 0.5

Q: With U2G C62G G67A as the variant, how does the yeast fitness read?
A: 0.526

Q: Which yeast fitness does the source give for U2G G12A A15U C24G U53A U64A here?
A: ≤ 0.5

Q: For U2G C5U U32C C55U, which yeast fitness is on record?
A: 0.581

Q: Which yeast fitness does the source give for U3A A65C A70U here?
A: 0.66

Q: Which yeast fitness does the source give for U2G C27U A45C here?
A: 0.657

Q: Which yeast fitness does the source give for U3A C5G G56U here?
A: ≤ 0.5

Q: Which yeast fitness does the source give for U3A C5U C33G here?
A: 0.639

Q: With U3A C27U A37G G41C U64C A70C as the variant, how does the yeast fitness read?
A: ≤ 0.5

Q: With U3A G23A U32A as the variant, how does the yeast fitness read?
A: ≤ 0.5

Q: With U2G G9C G12A U32C A42C C46A A65U as the variant, how does the yeast fitness read?
A: ≤ 0.5

Q: For U3A C30G A36G C46G, which yeast fitness is on record?
A: ≤ 0.5

Q: Which yeast fitness does the source give for U2G C46A G63C here?
A: 0.56

Q: Which yeast fitness does the source give for U2C U8G C31G A42C C49U G56A C61G here?
A: ≤ 0.5

Q: For U3A G41C G63C A65U, which yeast fitness is on record?
A: ≤ 0.5

Q: With U2C U3C as the variant, how does the yeast fitness read?
A: 0.885

Q: For U3A A45U C46G G52A, which yeast fitness is on record?
A: 0.613

Q: For U2G C27G C33U, which yeast fitness is on record?
A: 0.644

Q: Which yeast fitness does the source give for U2C U3A C24A C27U G56C C66U here?
A: 0.562

Q: Which yeast fitness does the source give for U2G C30G C61U G68A here?
A: 0.531

Q: Which yeast fitness does the source give for U3A C11G C61A here?
A: ≤ 0.5
